The target in assay [1] is Geranylgeranyl transferase type-1 subunit beta (Homo sapiens, UniProt P53609). Briefly: Inhibitory concentration of geranylgeranyl-protein transferase type I.
Assay [2] concerns the target Protein farnesyltransferase (Homo sapiens, UniProt P49354+P49356). Briefly: In vitro inhibition of farnesyl transferase using purified recombinant human enzyme. The class given is protein-complex assay. The gist of the method: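 Purified recombinant human FTase with [1-³H]FPP and a recombinant protein substrate carrying the K-Ras C-terminus (CVIM). Labeled farnesyl incorporation measured by acid precipitation of total protein and scintillation counting. Final methanol or DMSO 0.5 vol %. Mostly run at least twice; SD given for n≥3.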

Assay [3] has as its target Protein farnesyltransferase (Rattus norvegicus). Briefly: Concentration required to displace 50% of a potent radiolabeled FTI from farnesyl transferase in cultured H-ras-transformed Rat1 cells.
For assay [4], the target named is Voltage-gated inwardly rectifying potassium channel KCNH2 (Homo sapiens, UniProt Q12809).
Chain of Voltage-gated inwardly rectifying potassium channel KCNH2 (Q12809 whole entry): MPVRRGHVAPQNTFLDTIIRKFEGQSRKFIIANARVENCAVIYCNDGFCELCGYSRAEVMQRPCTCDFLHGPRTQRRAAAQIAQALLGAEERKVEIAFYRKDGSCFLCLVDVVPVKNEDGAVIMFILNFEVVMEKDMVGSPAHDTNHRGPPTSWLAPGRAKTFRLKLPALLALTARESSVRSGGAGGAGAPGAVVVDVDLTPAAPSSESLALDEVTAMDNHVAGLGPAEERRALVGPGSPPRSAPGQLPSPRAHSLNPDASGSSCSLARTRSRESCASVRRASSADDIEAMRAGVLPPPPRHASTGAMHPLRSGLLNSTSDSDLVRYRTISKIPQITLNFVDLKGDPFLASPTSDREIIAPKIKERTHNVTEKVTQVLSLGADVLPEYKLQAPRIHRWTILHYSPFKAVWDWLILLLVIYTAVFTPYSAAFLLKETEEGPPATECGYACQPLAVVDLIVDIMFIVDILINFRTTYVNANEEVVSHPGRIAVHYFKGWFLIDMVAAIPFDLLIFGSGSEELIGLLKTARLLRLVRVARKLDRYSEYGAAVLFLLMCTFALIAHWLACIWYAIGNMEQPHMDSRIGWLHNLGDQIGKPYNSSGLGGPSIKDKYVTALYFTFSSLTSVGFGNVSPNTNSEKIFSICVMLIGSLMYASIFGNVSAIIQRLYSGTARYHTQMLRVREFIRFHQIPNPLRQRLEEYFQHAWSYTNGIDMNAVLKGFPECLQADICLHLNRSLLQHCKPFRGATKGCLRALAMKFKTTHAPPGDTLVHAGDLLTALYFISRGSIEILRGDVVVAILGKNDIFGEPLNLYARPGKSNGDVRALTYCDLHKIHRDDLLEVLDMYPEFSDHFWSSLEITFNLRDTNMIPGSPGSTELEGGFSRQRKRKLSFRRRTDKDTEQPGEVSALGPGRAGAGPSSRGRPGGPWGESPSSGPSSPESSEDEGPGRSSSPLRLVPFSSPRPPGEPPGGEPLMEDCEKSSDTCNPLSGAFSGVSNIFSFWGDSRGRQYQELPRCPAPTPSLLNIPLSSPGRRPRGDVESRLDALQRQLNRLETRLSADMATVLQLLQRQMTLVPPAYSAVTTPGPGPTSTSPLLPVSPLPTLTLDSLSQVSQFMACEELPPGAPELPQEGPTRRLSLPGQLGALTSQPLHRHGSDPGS

Broadly, the IC50 is the concentration at which inhibition is half-maximal.

Each structure is given as a SMILES string.

Chain of Geranylgeranyl transferase type-1 subunit beta (P53609 whole entry): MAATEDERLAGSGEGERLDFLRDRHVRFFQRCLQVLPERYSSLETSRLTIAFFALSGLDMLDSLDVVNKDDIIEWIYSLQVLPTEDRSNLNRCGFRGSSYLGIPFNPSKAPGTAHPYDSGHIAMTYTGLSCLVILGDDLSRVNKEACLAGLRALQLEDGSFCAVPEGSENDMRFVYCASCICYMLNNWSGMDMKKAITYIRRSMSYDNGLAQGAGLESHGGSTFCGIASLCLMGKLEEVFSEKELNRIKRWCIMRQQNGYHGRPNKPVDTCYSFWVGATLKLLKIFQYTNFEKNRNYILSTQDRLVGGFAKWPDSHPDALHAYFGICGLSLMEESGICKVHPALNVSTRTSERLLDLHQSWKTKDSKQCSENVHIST

Consider `N#Cc1ccc(Cn2cncc2CN[C@@H]2CCN(c3ccccc3)C2=O)cc1`, for which the results for the IC50 in assay [1] and in assay [2] were 41000 nM and 200 nM, respectively.
In assay [1], `N#Cc1ccc(Cn2cncc2CN[C@H]2CCN(c3cccc4ncccc34)C2=O)cc1` came in with an IC50 above 20000 nM.
`N#Cc1ccc(Cn2cncc2CN[C@@H]2CCN(Cc3ccccc3)C2=O)cc1` yielded an IC50 in assay [1] of 46000 nM.
Consider `N#Cc1ccc(Cn2cncc2CN[C@@H]2CCN(CCc3ccccc3)C2=O)cc1`, for which the results for the IC50 in assay [1] and in assay [2] were 31000 nM and 250 nM, respectively.
For `CC(C)(C)OC(=O)NCCCN(Cc1cncn1Cc1ccc(C#N)cc1)[C@H]1CCN(Cc2cccc(Cl)c2)C1=O`, the IC50 in assay [1] was 2700 nM; in assay [3], 1.1 nM; in assay [4], 110 nM; in assay [2] it was 1.3 nM.
The compound `N#Cc1ccc(Cn2cncc2CN(CCN2CCOCC2)[C@H]2CCN(Cc3cccc(Cl)c3)C2=O)cc1` gave an IC50 in assay [1] of 12000 nM.
Consider `COc1ncccc1C(=O)N1CC[C@H](NCc2cncn2Cc2ccc(C#N)cc2)C1`, for which the figures for the IC50 in assay [1] and in assay [2] were above 50000 nM and 150 nM, respectively.
Take `N#Cc1ccc(Cn2cncc2CN[C@H]2CCN(C(=O)c3ccc(Cl)cc3)C2)cc1`: the IC50 in assay [1] is 19000 nM; in assay [3] it was 70 nM; in assay [2], 89 nM.
For the compound `N#Cc1ccc(Cn2cncc2CN[C@H]2CCN(C(=O)c3ccc[nH]c3=O)C2)cc1`, the IC50 in assay [1] was above 50000 nM; in assay [2], 6800 nM.
On to `N#Cc1ccc(Cn2cncc2CN[C@H]2CCN(c3ccc(Cl)cc3)C2=O)cc1`, for which the IC50 came out at 11000 nM in assay [1], 30 nM in assay [3] and 21 nM in assay [2].
In the case of `N#Cc1ccc(Cn2cncc2CN[C@H]2CCN(C(=O)c3ccccc3Cl)C2)cc1`, the IC50 in assay [1] came to 19000 nM; in assay [2] it was 65 nM.
For the compound `N#Cc1ccc(Cn2cncc2CN(Cc2ccccc2)[C@H]2CCN(Cc3ccccc3)C2=O)cc1`, the IC50 in assay [1] was 20000 nM; in assay [2], 67 nM.
`N#Cc1ccc(Cn2cncc2CN(CCN2CCNCC2)[C@H]2CCN(Cc3cccc(Cl)c3)C2=O)cc1` showed an IC50 in assay [1] above 50000 nM.
As to `N#Cc1ccc(Cn2cncc2CCN[C@@H]2CCN(c3ccccc3)C2=O)cc1`, the figures for the half-maximal inhibitory concentration (IC50) in assay [1] and in assay [2] were 16000 nM and 120 nM, respectively.
For the compound `N#Cc1ccc(Cn2cncc2CN[C@H]2CCN(c3ccccn3)C2=O)cc1`, the IC50 is 36000 nM in assay [1] and 370 nM in assay [2].
On to `N#Cc1ccc(Cn2cncc2CCN[C@H]2CCN(CCc3ccccc3)C2=O)cc1`, for which the IC50 in assay [1] came out at 2800 nM; in assay [2], 240 nM.
`N#Cc1ccc(Cn2cncc2CN[C@H]2CCN(Cc3cccc(Cl)c3)C2=O)cc1`: the IC50 in assay [1] is 3400 nM.
As to `N#Cc1ccc(Cn2cncc2CN[C@H]2CCN(Cc3ccccc3)C2=O)cc1`, the results for the IC50 in assay [1] and in assay [4] were 40000 nM and 7200 nM, respectively.
In the case of `N#Cc1ccc(Cn2cncc2CN(CCCc2ccccc2)[C@H]2CCN(Cc3cccc(Cl)c3)C2=O)cc1`, the IC50 in assay [1] turned out to be 6500 nM.
For `Cc1ncccc1C(=O)N1CC[C@H](NCc2cncn2Cc2ccc(C#N)cc2)C1`, the IC50 was above 50000 nM in assay [1], 610 nM in assay [3], above 10000 nM in assay [4] and 100 nM in assay [2].
For `N#Cc1ccc(Cn2cncc2CN[C@H]2CCN(C(=O)c3cccc(Cl)c3)C2)cc1`, the IC50 is 11000 nM in assay [1], 67 nM in assay [3], 5800 nM in assay [4] and 27 nM in assay [2].
Turning to `N#Cc1ccc(Cn2cncc2CCN[C@@H]2CCN(CCc3ccccc3)C2=O)cc1`, the results for the IC50 in assay [1] and in assay [2] were 1500 nM and 380 nM, respectively.
Consider `N#Cc1ccc(Cn2cncc2CN[C@H]2CCN(Cc3ccccc3Cl)C2=O)cc1`, for which the IC50 in assay [1] was determined as 11000 nM; in assay [3], 2.7 nM; in assay [2], 5.2 nM.
Take `N#Cc1ccc(Cn2cncc2CN(CCc2ccccc2)[C@H]2CCN(Cc3ccccc3)C2=O)cc1`: the IC50 amounted to 15000 nM in assay [1], 460 nM in assay [3] and 51 nM in assay [2].
Compound `CSc1ncccc1C(=O)N1CC[C@H](NCc2cncn2Cc2ccc(C#N)cc2)C1` returned an IC50 in assay [1] of 28000 nM.
In assay [1], `N#Cc1ccc(Cn2cncc2CN(CCCN)[C@H]2CCN(Cc3ccccc3)C2=O)cc1` yielded an IC50 above 50000 nM.
As for `N#Cc1ccc(Cn2cncc2CN[C@H]2CCN(C(=O)c3cccc4ccccc34)C2)cc1`, the IC50 in assay [1] was 880 nM; in assay [3], 330 nM; in assay [2], 11 nM.
For `N#Cc1ccc(Cn2cncc2CN[C@H]2CCN(Cc3ccc(Cl)cc3)C2=O)cc1`, the IC50 in assay [1] is 15000 nM; in assay [3], 53 nM; in assay [2] it was 25 nM.
As to `N#Cc1ccc(Cn2cncc2CN[C@H]2CCN(C(=O)c3ccccc3)C2)cc1`, the IC50 in assay [1] turned out to be 24000 nM; in assay [2], 110 nM.
Regarding `N#Cc1ccc(Cn2cncc2CN(Cc2cccnc2)[C@H]2CCN(Cc3ccccc3)C2=O)cc1`, the IC50 in assay [1] is above 50000 nM.
The compound `N#Cc1ccc(Cn2cncc2CN(CCCc2ccccc2)[C@H]2CCN(Cc3ccccc3)C2=O)cc1` registered an IC50 in assay [1] of 12000 nM.
Take `CCCN(Cc1cncn1Cc1ccc(C#N)cc1)[C@H]1CCN(Cc2ccccc2)C1=O`: the IC50 came out at 36 nM in assay [3] and 59 nM in assay [2].
For the compound `N#Cc1ccc(Cn2cncc2CCN[C@H]2CCN(c3ccccc3)C2=O)cc1`, the IC50 in assay [1] amounted to 14000 nM; in assay [3], 150 nM; in assay [2], 280 nM.
As for `N#Cc1ccc(Cn2cncc2CN[C@H]2CCN(CCc3ccccc3)C2=O)cc1`, the concentration for half-maximal inhibition (IC50) in assay [1] is 48000 nM; in assay [2] it was 230 nM.
As to `N#Cc1ccc(Cn2cncc2CN[C@H]2CCN(C(=O)c3cccnc3S)C2)cc1`, the results for the IC50 in assay [1], in assay [4] and in assay [2] were above 50000 nM, 11000 nM and 2900 nM, respectively.
As for `N#Cc1ccc(Cn2cncc2CN[C@H]2CCN(c3ccccc3)C2=O)cc1`, the IC50 in assay [1] stood at 46000 nM; in assay [3], 27 nM; in assay [2] it was 74 nM.
With `N#Cc1ccc(Cn2cncc2CCN[C@@H]2CCN(Cc3ccccc3)C2=O)cc1`, the IC50 in assay [1] is 11000 nM; in assay [2], 250 nM.
In the case of `N#Cc1ccc(Cn2cncc2CN(CCCN)[C@H]2CCN(Cc3cccc(Cl)c3)C2=O)cc1`, the IC50 in assay [1] was above 50000 nM; in assay [3], 150 nM; in assay [4], 480 nM; in assay [2], 7.5 nM.
As for `N#Cc1ccc(Cn2cncc2CCN[C@H]2CCN(Cc3ccccc3)C2=O)cc1`, the IC50 came out at 7400 nM in assay [1] and 270 nM in assay [2].
As to `CCSc1ncccc1C(=O)N1CC[C@H](NCc2cncn2Cc2ccc(C#N)cc2)C1`, the concentration for half-maximal inhibition (IC50) is around 5100 nM in assay [1], 6.2 nM in assay [3], 14000 nM in assay [4] and 4.8 nM in assay [2].
In turn, `CC(C)(C)OC(=O)NCCCN(Cc1cncn1Cc1ccc(C#N)cc1)[C@H]1CCN(Cc2ccccc2)C1=O` had an IC50 in assay [1] of 3600 nM.
With `N#Cc1ccc(Cn2cncc2CN(CCCCc2ccccc2)[C@H]2CCN(Cc3ccccc3)C2=O)cc1`, the half-inhibitory concentration (IC50) was 4600 nM in assay [1], 310 nM in assay [3] and 42 nM in assay [2].
For the compound `N#Cc1ccc(Cn2cncc2CN[C@H]2CCN(C(=O)c3cncc(Br)c3)C2)cc1`, the IC50 was found to be 41000 nM in assay [1], 49 nM in assay [3], 6000 nM in assay [4] and 43 nM in assay [2].
As for `N#Cc1ccc(Cn2cncc2CN[C@H]2CCN(c3cccc(Cl)c3)C2=O)cc1`, the IC50 was 6500 nM in assay [1], 30 nM in assay [3] and 8.4 nM in assay [2].
For the compound `N#Cc1ccc(Cn2cncc2CN[C@H]2CCN(C(=O)c3cccnc3N)C2)cc1`, the IC50 in assay [1] is above 50000 nM; in assay [4], above 50000 nM; in assay [2], 980 nM.
Consider `N#Cc1ccc(Cn2cncc2CN[C@H]2CCN(c3ccncc3)C2=O)cc1`, for which the IC50 in assay [1] is above 20000 nM; in assay [3] it was 200 nM; in assay [2] it was 43 nM.
For `N#Cc1ccc(Cn2cncc2CN[C@H]2CCN(c3ccccc3Cl)C2=O)cc1` the same measures were 42000 nM, 14 nM and 1.5 nM.
`N#Cc1ccc(Cn2cncc2CN[C@H]2CCN(c3cccnc3)C2=O)cc1`: the IC50 in assay [1] was above 20000 nM; in assay [3], 240 nM; in assay [2], 85 nM.
For the compound `N#Cc1ccc(Cn2cncc2CN[C@H]2CCN(C(=O)c3cccnc3)C2)cc1`, the IC50 in assay [1] is above 50000 nM; in assay [2], 2000 nM.

Values taken from ChEMBL document CHEMBL1134579, “Design and biological activity of (S)-4-(5-([1-(3-chlorobenzyl)-2-oxopyrrolidin-3-ylamino]methyl)imidazol-1-ylmethyl)benzonitrile, a 3-aminopyrrolidinone farnesyltransferase inhibitor with excellent cell potency” (J Med Chem, 2001).
